CHRM5 PAM = potentiates acetylcholine response at human M5 receptor; AID 624038; 360,000 compounds, 0.3% hits; activation, % at 3 µM; P08912; CHO-K1 hM5, Fluo-8 calcium, ACh EC20 PAM; 0% = ACh EC20, 100% = ACh EC100;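 active means activation above the run cutoff, the mean activation of all test compounds plus 3 SD, cut at about 18% in these data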
Target sequence (P08912 whole entry, looked up): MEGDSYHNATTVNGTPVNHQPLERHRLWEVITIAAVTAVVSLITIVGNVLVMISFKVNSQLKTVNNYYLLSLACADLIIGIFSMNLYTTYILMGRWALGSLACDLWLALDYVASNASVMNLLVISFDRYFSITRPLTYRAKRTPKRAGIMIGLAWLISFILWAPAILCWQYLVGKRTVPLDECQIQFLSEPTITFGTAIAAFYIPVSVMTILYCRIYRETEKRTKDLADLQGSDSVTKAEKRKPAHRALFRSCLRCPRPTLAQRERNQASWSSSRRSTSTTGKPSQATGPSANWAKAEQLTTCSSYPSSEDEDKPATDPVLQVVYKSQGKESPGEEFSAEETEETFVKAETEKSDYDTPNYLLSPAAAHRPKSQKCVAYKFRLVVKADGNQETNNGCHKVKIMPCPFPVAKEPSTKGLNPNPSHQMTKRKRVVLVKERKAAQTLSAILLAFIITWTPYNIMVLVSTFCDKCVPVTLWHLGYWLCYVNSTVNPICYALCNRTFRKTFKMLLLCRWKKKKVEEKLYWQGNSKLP
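Replicates: One well per compound, no replicates | System: Human M5 receptor in CHO-K1 cells | Benchmarks: Low control EC20 acetylcholine (0%), high control EC100 acetylcholine (100%) | Probe or stimulus: Acetylcholine, EC20 level | Times: Fluo-8 loading 80 min at 37 °C plus 30 min room temperature | Signal: Intracellular calcium via Fluo-8 fluorescence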
CHRM5 antagonist = blocks acetylcholine activation of human M5 receptor; CHO-hM5 cells, Fluo-8 calcium fluorescence, ACh EC80; inhibition, % at 3 µM; P08912; 360,000 compounds, 0.59% hits;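 active means inhibition above a per-plate cutoff, the mean of that plate's test compounds plus 3 SD, cut at about 27% in these data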;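 further: 0% = acetylcholine EC80 with DMSO and 100% = DMSO without agonist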
M4 antag = blocks acetylcholine activation of human M4 receptor; P08173; CHO-hM4 cells, ACh EC80, Fluo-8 calcium fluorescence; inhibition, % at 3 µM; 360,000 compounds, 0.73% hits; AID 624125;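 active means inhibition above its plate's cutoff, the mean inhibition of sample wells plus 3 SD, cut at about 27% in these data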;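 further: 0% = acetylcholine EC80 with DMSO and 100% = DMSO without agonist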
CHRM5 agonist = CHRM5 agonism in calcium assay. P08912. CHO-K1 hM5 cells, Fluo-8 calcium fluorescence; 0% DMSO wells, 100% maximal acetylcholine response. activation, % at 3 µM. 360,000 compounds, 0.19% hits;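 active means activation above the run's mean over test compounds plus 3 SD, cut at about 23% in these data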;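 further: signal is peak over basal fluorescence ratio across the kinetic read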
CHRM4 agonist = agonists of human muscarinic M4 receptor (CHRM4); activation, % at 3 µM; P08173; CHO-K1 hM4/Gqi5, Fluo-8 calcium fluorescence; vehicle 0%, full acetylcholine response 100%; 360,000 compounds, 0.14% hits; AID 624127;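 active means activation above the run mean over all test wells plus 3 SD, cut at about 32% in these data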;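 further: peak over basal fluorescence ratio per well then scaled between controls; 0% = DMSO wells and 100% = acetylcholine at EC100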
M4 PAM = CHRM4 positive allosteric modulation; P08173; CHO-K1 hM4/Gqi5, Fluo-8 calcium fluorescence, ACh EC20; 0% = ACh EC20, 100% = maximal ACh; activation, % at 3 µM; 360,000 compounds, 0.4% hits;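 active means activation above its plate's cutoff, the mean activation of sample wells plus 3 SD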
Numbers without * were called inactive. Hits are enriched below; roughly 1.9% of the tested compounds scored in any of these assays.

SMILES | CHRM5 PAM | CHRM5 antagonist | M4 antag | CHRM5 agonist | CHRM4 agonist | M4 PAM
Cc1nc(-c2nnc(-c3ccccc3)o2)c(C(F)(F)F)o1 | -20 | 14 | 29* | 0 | 13 | -20
Clc1ccccc1C1=Nn2c(nnc2-c2ccco2)SC1 | 2 | -7 | -6 | 0 | 0 | -1
C[C@]12C=CC(=O)C=C1CC[C@H]1[C@@H]3C[C@@H](O)[C@](O)(C(=O)CO)[C@@]3(C)C[C@H](O)[C@@]12F | -18 | 0 | -22 | 48* | 4 | 1
Cc1ccc(Oc2ncccc2C(=O)NCC(=O)O)cc1 | 21* | 0 | -11 | 0 | 0 | 0
O=C(c1ccco1)N1CCN(C(=O)c2ccc(CS(=O)c3ccc(F)cc3)o2)CC1 (stereo unspecified) | 12 | -5 | -6 | 0 | 1 | -11
COc1cccc(/C=N/Nc2nc(Nc3ccccc3)nc(-n3nc(C)cc3C)n2)c1O | -15 | 16 | 18 | 1 | 43* | -19
CC1CN(c2ccc(Oc3ccccc3)cc2)c2nc3c(c(=O)[nH]c(=O)n3C)n2C1 (stereo unspecified) | 10 | -2 | -11 | -1 | 1 | 17*
CC(=O)N1c2ccc(S(=O)(=O)N3CCC(C(=O)N4CCN(c5ccccc5F)CC4)CC3)cc2CC1C (stereo unspecified) | -7 | 8 | -9 | -1 | 13 | -11
Cn1ccc(C(=O)OCC(=O)Nc2cccc(Cl)c2)n1 | 1 | 6 | -1 | 0 | 2 | -1
CNC(=O)C12CCC(C)(c3nc4cc(C)c(C)cc4nc31)C2(C)C (stereo unspecified) | 1 | 2 | -3 | -1 | 0 | 3
COC(=O)c1cc(C(=O)OCC(=O)NC(=O)c2ccccc2)cc([N+](=O)[O-])c1 | 3 | 4 | 8 | -3 | -1 | -3
CC(=O)OC1C2CCC1C([N+]1(C)CCCCC1)CC2 (stereo unspecified) | 8 | -3 | 3 | -10 | 1 | -4
C[N+]1(CCC(=O)c2ccccc2)CCCCC1 | 7 | -8 | 4 | -4 | 0 | -2
Nc1c(C(=O)Nc2ccccc2Cl)nnn1-c1ccc2c(c1)OCCO2 | 2 | -1 | -2 | -2 | 2 | -3
CC1CC(C)(C)CC2(C1)NC(=O)N(CC(=O)N1CCN(Cc3ccc(C#N)cc3)CC1)C2=O (stereo unspecified) | -3 | 9 | 1 | 4 | 4 | 16
COc1cccc(NC(=O)c2cc(Cl)nnc2Cl)c1 | 8 | 0 | -7 | -5 | 4 | 24*
CCCCCC#CCN1CCN(C23CC4CC(CC(C4)C2)C3)CC1 | -16 | 10 | 30* | -10 | 1 | -14
CCn1c(SCC(=O)N2CCCCC2C)nnc1-c1ccco1 (stereo unspecified) | -4 | 5 | 5 | -1 | 1 | -6
CC(=O)CC(C)(C)Nc1nc2ccc([N+](=O)[O-])cc2o1 | 25* | -11 | -9 | 5 | 1 | 7
Cc1cc(/C=N/NC(=O)C(=O)NCc2ccccn2)c(C)n1-c1cccc(Br)c1 | 3 | -6 | -9 | -2 | 4 | -7
CCN1CCCC1CNC(=O)c1ccc(Sc2ccc(F)cc2)c([N+](=O)[O-])c1 (stereo unspecified) | -23 | 13 | 95* | -19 | 3 | -29
CC1CCCN(C(=O)C(=O)c2cn(CC(=O)N3CCCCCC3)c3ccccc23)C1 (stereo unspecified) | 5 | -6 | -8 | -5 | 1 | 4
CCCNC(=O)c1nnsc1S(=O)c1ccc(Cl)cc1 (stereo unspecified) | -6 | 16 | 43* | 7 | 8 | -8
Cc1ccc(NC(=O)CCCNC(=O)c2ccc(Cl)cc2)nc1 | 3 | 5 | 2 | -3 | 1 | -2
CC(C)c1ccccc1OCCCCCN1CCOCC1 | -26 | 6 | 32* | -18 | 1 | -13
SMILES | CHRM5 PAM | CHRM5 antagonist | M4 antag | CHRM5 agonist | CHRM4 agonist | M4 PAM
CC(=O)Nc1c(C)ccc(CNC(=O)COc2cc(C)ccc2C)c1C | -3 | 3 | 5 | 1 | 1 | -2
CC1(C)Cc2c(ccc3ccccc23)C(c2cc3ccccc3oc2=O)=N1 | 13 | 14 | 0 | 27* | -3 | 6
CCOC(=O)/C(=C\c1ccccc1)C(=O)c1cc(C(C)=O)c(Nc2ccccc2)s1 | -4 | 6 | -3 | -1 | 1 | 2
O=C(Cc1ccc(Cl)cc1)Nc1cccnc1 | 1 | -7 | -8 | 1 | 1 | 28*
Cc1nc2ccc(NC(=O)c3ccc(Cl)c(S(=O)(=O)N(C)c4ccccc4)c3)cc2s1 | 2 | -2 | -14 | 1 | 3 | 0
CCOC(=O)C1(CCOc2ccccc2)CCN(Cc2ccc(O)c(OCC)c2)CC1 | -18 | 31* | -13 | -5 | 12 | -12
COc1cc(C(C)=O)ccc1OCC(=O)Nc1ccc(C)c(S(=O)(=O)N2CCCCCC2)c1 | -39 | 32* | 18 | 5 | 27 | -13
C=CS(=O)(=O)N(Cc1ccccc1)[C@H](CO)CC(C)C | 3 | -8 | -14 | -11 | 2 | 2
COc1cc(NC(=S)Nc2cccnc2)cc(OC)c1 | 1 | -1 | 2 | -2 | 0 | 2
CC(C)(C)n1nnnc1C(c1cccs1)N1CCN(C/C=C/c2ccccc2)CC1 (stereo unspecified) | -22 | 28* | 13 | -8 | -1 | -14
CCOC(=O)c1c(NC(=O)CSc2nnc(-c3ccco3)o2)sc(C)c1C | 0 | 2 | 0 | -2 | 1 | 36*
Cc1c(C(=O)c2ccc(Cl)cc2[N+](=O)[O-])c2ccccn2c1CCC#N | 19* | 8 | -2 | 3 | 3 | 16
Cc1ccc(NC(=S)NCc2ccc(S(N)(=O)=O)cc2)c(C)c1 | 1 | -2 | 28* | 2 | 1 | 7
N#Cc1c(N)c(C#N)c(-c2ccc3c(c2)OCO3)c2c1CCCC2 | 23* | -18 | 1 | -3 | 0 | 39*
CN(C)S(=O)(=O)N1C(=O)c2ccccc2C1=O | -2 | 2 | 2 | -4 | 1 | 4
CC1CCCC(NC(=O)COC(=O)c2ccc([N+](=O)[O-])o2)C1C (stereo unspecified) | -11 | 20 | 7 | -3 | 0 | -3
Cc1cc(C)n(CCCNC(=O)c2ccc(C)c(S(=O)(=O)N3CCOCC3)c2)n1 | 1 | 6 | 1 | 2 | 0 | -5
COc1ccccc1/C=C/CN1CCCC(CCC(=O)NCc2ccccc2F)C1 (stereo unspecified) | 0 | 7 | 8 | -17 | 1 | -12
COc1cc(-c2cc(C(=O)NCc3ccco3)c3ccccc3n2)cc(OC)c1OC | -11 | 13 | 6 | 1 | 15 | -8
Nc1ccc(O)c(-c2nc3ccccc3s2)c1 | -4 | 5 | 4 | -1 | 0 | -2
O=C1c2ccccc2C(Nc2cccnc2)N1Cc1ccccc1 (stereo unspecified) | -12 | 5 | 29* | 0 | 14 | -15
CC(C)Cn1c(N)c(C(=O)COC(=O)CC23CC4CC(CC(C4)C2)C3)c(=O)n(C)c1=O | -13 | 19 | 37* | 4 | 2 | -7
Cc1c(CCOC(=O)c2cc([N+](=O)[O-])cc([N+](=O)[O-])c2)sc[n+]1CC(=O)c1ccc(Br)cc1 | 0 | 2 | 29* | -11 | 0 | -17
CCc1cc(C(=O)N2CCN(S(=O)(=O)c3ccc(Cl)cc3)CC2)sc1C | 10 | -3 | 12 | 3 | 1 | 9
Cn1nc(C(=O)NCCN2CCOCC2)c2ccccc2c1=O | -3 | -3 | 9 | -2 | 1 | -4
CCCN1CCN(S(=O)(=O)c2c(C)[nH]c(C)c2C(=O)N2CCCCC2)CC1 | 3 | 0 | 0 | -3 | 1 | 4
Cc1nc2ccc(NC(=O)c3cc(S(=O)(=O)N(C)c4ccccc4)ccc3Cl)cc2s1 | -16 | 29* | 7 | 12 | 20 | -21
